Article PMC5469413 (Journal of immunology (Baltimore, Md. : 1950), 2017)

Tests used:
Staphylococcus aureus = experiment: Bacterial killing assay with recombinant whole IFN-β; format: cell-based; details: 5×10^2 units/ml mIFN-β incubated at 37°C for 60 min, then bacteria 3 hours, CFU
Staphylococcus epidermis = experiment: Bacterial killing assay with recombinant whole IFN-β; format: cell-based; details: incubated with IFN-β (Fig. S1)
Method in brief: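 Overnight cultures subcultured to mid-log (OD₆₀₀=0.4), washed in sterile PBS and renormalised to OD₆₀₀=0.4. Bacteria resuspended in assay medium and incubated with recombinant whole IFN-β or vehicle in 100 μl reactions at 37°C with shaking. Ten-fold serial dilutions plated on LB to count surviving CFU.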

[1] = system: gram-negative strains of bacteria; experiment: Killing assay with IFN-β helix 4 peptide, gram-negative bacteria; format: cell-based; details: bacteria 1×10^5/ml, 6 μM mouse helix 4 peptide, 3 hours, 37°C, CFU (Fig. 6I)
[2] = system: S. aureus isogenic mutant lacking the dlt gene (Δdlt); experiment: Bacterial killing assay with recombinant whole IFN-β, dlt-deficient strain; format: cell-based, Staphylococcus aureus; details: increasing concentrations of IFN-β, 3 hours, CFU
Escherichia coli = experiment: Bacterial killing assay with recombinant whole IFN-β; format: cell-based; details: increasing doses of IFN-β, 3 hours, CFU

## mIFN-β: recombinant whole mouse IFN-β (PBL Interferon)
Staphylococcus aureus
  killing of S. aureus after pre-incubation at 37°C: killing was not lost
Staphylococcus epidermis
  killing of Staphylococcus epidermis: observed killing
[1]
  antimicrobial activity against gram-negative bacteria: significantly less effective
[2]
  killing of Δdlt S. aureus compared to WT: increased killing of Δdlt bacteria compared to WT
Escherichia coli
  inhibitory or killing effect on Escherichia coli: did not observe any inhibitory or killing effect
